Measured values published in PMC12166265 (Clinical Pharmacology and Therapeutics, 2025).
Where two headings read alike, the source gives them in different places.

Legend:
ABCG2 p.Q141K variant = format: in vivo, human; conditions: two p.Q141K (CA) vs nine REF (CC) individuals; T = 0 h
Method in brief: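 Open-label fixed-sequence crossover in 11 healthy non-smoking adults aged 18–64. Single oral rosuvastatin 10 mg given after an overnight fast, with fasting continued 4 h. Heparinised venous plasma was stored at −70°C and analysed by LC–MS. ABCG2 c.421C>A was genotyped blind by PCR and Sanger sequencing. Nine CC and two CA subjects were compared at T = 0 h and by noncompartmental PK, using log-transformed geometric means and unpaired t-tests.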

P-gp = P-gp (Homo sapiens, UniProt P08183); experiment: Inhibitor screening of [3H]digoxin accumulation in HEK293 cells expressing P-gp; format: cell-based
Method in brief: (§1)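 HEK293 lines overexpressing the named transporter were grown in DMEM with 10% FBS, 1% penicillin/streptomycin and line-specific selection antibiotics, at 37°C, humidified, 5% CO₂. Cell-based uptake assays measured inhibition of transporter activity.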

OATP1B1 [1] = target: T1, OATP1B1 (Homo sapiens, UniProt Q9Y6L6); format: cell-based; conditions: HEK293 OATP1B1 cells
T1 sequence (Q9Y6L6 1-691): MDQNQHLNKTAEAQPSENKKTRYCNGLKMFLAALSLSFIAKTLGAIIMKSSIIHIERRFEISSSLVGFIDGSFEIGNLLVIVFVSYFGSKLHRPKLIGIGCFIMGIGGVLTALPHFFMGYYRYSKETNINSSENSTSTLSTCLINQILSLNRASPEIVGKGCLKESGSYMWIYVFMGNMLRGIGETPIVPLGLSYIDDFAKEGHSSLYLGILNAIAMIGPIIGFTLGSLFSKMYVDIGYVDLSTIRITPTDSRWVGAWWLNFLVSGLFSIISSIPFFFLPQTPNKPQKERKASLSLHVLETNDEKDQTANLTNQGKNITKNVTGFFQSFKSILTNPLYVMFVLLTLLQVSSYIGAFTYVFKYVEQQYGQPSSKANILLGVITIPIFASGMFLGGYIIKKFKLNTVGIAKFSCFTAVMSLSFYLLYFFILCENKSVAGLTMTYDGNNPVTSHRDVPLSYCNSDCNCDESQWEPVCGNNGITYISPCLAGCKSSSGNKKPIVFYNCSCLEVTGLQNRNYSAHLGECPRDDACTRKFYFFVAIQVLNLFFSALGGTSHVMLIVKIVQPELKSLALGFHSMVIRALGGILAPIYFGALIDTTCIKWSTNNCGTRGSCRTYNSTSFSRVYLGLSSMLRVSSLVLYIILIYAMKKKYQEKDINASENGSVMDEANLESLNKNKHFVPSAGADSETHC
Method in brief: (§2)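 Transporter-overexpressing HEK293 cells were cultured in DMEM with 10% FBS, 1% penicillin/streptomycin and selection antibiotics at 37°C, 5% CO₂. Test compounds were screened at 10 μM and 30 μM, and uptake was quantified as normalised peak areas. For OATP1B1/1B3, uptake was compared with empty-vector cells, and for OATP1B1 also with cells treated with the inhibitor cyclosporine A.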

OATP1B3 [2] = target: T2, OATP1B3 (Homo sapiens, UniProt Q9NPD5); experiment: Substrate screening in HEK293 cells expressing OATP1B3; format: cell-based
T2 sequence (Q9NPD5 1-702): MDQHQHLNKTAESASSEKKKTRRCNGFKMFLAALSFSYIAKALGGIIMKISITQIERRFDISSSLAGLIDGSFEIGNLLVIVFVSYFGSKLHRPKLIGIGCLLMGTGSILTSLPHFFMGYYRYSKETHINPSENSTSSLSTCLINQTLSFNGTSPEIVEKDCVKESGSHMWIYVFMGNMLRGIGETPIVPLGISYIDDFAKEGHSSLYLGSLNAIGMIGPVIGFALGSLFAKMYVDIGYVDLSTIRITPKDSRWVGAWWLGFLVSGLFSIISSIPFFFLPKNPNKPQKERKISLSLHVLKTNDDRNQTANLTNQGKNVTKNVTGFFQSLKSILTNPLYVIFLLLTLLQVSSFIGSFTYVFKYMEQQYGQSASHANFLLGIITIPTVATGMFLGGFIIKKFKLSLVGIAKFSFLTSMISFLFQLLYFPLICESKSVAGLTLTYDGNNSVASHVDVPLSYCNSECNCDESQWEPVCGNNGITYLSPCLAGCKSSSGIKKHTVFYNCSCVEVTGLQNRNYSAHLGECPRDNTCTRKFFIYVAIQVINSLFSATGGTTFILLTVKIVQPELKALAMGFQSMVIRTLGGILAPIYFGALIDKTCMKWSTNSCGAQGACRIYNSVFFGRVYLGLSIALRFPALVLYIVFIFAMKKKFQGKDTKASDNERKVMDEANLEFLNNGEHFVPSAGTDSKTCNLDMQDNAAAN
Method in brief: as §2

[3] = format: in vivo, human; conditions: for AUC(0-t): geometric mean (90% CI)
BCRP [4] = target: T3, BCRP (Homo sapiens, UniProt Q9UNQ0); format: cell-based
T3 sequence (Q9UNQ0 1-655): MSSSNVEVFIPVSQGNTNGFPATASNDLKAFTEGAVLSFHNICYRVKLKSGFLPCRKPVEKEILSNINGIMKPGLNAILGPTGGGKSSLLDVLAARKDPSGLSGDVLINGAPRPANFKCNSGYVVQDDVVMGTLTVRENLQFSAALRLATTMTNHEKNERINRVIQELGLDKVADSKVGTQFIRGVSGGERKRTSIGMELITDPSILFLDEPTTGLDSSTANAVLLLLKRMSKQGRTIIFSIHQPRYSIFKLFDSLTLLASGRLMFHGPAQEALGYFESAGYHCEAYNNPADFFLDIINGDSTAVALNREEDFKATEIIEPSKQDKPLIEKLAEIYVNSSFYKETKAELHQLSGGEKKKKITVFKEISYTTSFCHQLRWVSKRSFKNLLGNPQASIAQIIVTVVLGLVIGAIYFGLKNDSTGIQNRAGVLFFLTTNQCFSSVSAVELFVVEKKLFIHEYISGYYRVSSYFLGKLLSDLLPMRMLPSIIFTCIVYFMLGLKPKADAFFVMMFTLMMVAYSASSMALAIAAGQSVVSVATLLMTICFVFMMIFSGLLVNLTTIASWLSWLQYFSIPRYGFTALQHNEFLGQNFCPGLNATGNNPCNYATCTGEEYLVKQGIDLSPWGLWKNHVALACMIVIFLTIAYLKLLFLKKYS
Method in brief: as §2

OATP1B1 [5] = target: T1, OATP1B1; format: cell-based
Method in brief: as §1

RFVT1 = target: T4, RFVT1 (Homo sapiens, UniProt Q9NWF4); format: cell-based
T4 sequence (Q9NWF4 1-448): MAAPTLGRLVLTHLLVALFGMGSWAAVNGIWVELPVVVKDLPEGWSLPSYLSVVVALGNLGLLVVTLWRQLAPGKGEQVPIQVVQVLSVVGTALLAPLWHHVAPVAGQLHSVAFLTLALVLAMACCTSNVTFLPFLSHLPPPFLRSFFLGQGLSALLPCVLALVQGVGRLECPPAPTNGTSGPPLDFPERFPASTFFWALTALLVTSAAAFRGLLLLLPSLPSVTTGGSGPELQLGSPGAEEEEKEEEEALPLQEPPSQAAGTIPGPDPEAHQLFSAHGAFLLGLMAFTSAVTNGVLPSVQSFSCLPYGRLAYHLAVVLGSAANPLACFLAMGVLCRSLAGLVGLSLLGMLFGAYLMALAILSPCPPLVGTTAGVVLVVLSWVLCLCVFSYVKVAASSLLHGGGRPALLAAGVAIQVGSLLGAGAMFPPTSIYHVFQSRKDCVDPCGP
Method in brief: as §1

OATP1B3 [6] = target: T2, OATP1B3; format: cell-based
Method in brief: as §1

BCRP [7] = target: T3, BCRP; format: biochemical
RFVT2 = target: T5, RFVT2 (Homo sapiens, UniProt Q9HAB3); format: cell-based
T5 sequence (Q9HAB3 1-445): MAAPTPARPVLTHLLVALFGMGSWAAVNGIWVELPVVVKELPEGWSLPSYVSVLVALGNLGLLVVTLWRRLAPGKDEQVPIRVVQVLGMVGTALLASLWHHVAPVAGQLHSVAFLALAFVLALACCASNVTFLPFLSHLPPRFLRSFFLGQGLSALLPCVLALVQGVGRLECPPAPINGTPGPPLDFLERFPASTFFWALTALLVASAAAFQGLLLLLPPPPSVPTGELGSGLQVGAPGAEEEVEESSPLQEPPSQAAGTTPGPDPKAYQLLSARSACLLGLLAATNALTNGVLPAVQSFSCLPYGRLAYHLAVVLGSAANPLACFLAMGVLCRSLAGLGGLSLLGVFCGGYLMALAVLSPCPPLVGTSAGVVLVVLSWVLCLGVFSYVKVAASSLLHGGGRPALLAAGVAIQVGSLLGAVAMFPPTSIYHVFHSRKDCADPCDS
Method in brief: as §1

RFVT3 = target: T6, RFVT3 (Homo sapiens, UniProt Q9NQ40); format: cell-based
T6 sequence (Q9NQ40 1-469): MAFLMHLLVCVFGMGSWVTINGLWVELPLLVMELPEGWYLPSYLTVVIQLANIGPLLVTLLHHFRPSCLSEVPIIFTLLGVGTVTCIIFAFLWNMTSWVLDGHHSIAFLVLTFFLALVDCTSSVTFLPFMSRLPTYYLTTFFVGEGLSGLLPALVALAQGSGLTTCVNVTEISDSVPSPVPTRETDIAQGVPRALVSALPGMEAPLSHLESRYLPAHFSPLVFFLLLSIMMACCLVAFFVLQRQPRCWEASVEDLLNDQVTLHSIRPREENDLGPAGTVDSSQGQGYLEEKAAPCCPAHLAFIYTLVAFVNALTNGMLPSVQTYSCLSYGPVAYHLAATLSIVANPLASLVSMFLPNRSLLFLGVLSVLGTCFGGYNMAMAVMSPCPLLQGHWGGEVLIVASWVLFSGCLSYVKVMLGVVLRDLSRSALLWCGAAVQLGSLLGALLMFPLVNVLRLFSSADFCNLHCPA
Method in brief: as §1

hepatic BCRP = conditions: intravenous ceftriaxone as model; cited from earlier work
[8] = both, human, plasma, oral, 10 mg

Chain of P-gp (P08183 whole entry): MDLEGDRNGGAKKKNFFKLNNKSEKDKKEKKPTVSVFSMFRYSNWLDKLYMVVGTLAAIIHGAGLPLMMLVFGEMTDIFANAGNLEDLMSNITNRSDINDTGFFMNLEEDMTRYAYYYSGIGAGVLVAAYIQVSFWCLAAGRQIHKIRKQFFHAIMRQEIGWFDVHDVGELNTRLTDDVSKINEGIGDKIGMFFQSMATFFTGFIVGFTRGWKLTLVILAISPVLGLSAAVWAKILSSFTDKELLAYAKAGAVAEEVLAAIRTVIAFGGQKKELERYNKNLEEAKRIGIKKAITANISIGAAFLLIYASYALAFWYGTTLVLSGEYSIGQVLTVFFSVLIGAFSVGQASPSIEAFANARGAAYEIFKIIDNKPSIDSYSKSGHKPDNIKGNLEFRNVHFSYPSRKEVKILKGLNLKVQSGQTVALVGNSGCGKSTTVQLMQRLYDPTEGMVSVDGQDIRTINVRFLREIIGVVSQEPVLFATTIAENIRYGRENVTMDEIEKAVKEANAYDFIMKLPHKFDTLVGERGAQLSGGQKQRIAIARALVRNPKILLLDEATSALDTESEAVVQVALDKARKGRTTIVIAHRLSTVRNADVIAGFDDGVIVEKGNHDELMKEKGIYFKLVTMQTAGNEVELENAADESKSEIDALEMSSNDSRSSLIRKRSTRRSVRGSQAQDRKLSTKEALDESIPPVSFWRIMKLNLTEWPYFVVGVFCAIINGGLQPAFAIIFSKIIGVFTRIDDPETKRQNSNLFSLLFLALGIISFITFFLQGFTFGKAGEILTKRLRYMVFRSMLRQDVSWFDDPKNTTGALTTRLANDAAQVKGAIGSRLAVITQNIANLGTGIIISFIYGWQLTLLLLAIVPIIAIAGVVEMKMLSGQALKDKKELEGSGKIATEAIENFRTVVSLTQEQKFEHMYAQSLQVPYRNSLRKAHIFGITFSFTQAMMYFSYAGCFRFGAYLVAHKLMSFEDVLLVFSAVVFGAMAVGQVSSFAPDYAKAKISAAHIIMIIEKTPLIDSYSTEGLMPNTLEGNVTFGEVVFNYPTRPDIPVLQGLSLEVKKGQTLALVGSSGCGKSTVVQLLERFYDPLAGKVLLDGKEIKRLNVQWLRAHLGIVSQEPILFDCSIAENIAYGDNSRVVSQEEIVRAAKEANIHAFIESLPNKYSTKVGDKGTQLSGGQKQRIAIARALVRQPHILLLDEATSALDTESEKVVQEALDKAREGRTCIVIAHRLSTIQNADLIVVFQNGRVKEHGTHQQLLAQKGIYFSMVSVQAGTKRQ

O=C(O)c1c(O)c(Cl)cc(Cl)c1O [DCDBA, 3,5‐dichloro‐2,6‐dihydroxybenzoic acid]
Baseline concentrations, heterozygous p.Q141K vs homozygous reference allele (ABCG2 p.Q141K variant): not statistically significant | Effect on intracellular accumulation of P-gp substrate [3H]digoxin (P-gp): did not affect | OATP1B1 substrate classification (OATP1B1 [1]): not substrates | OATP1B3 substrate classification (OATP1B3 [2]): not substrates | AUC0−24, geometric mean ratio (90% CI) of rosuvastatin + eltrombopag arm to rosuvastatin alone arm ([3]; both, human, plasma, oral): 1.03 (0.97–1.10); P = 0.39 | C0 at 0 h ([3]; both, human, plasma, oral): 0.8 ng/mL | Cmax ([3]; both, human, plasma, oral): 0.98 ng/mL | C0 at 0 h [3, 8]: 0.73 ng/mL | Cmax [3, 8]: 1.03 ng/mL | AUC(0-t) ([3]; both, human, plasma, oral, 10 mg, AUC0−4, rosuvastatin alone arm): 3.02 ng·h/mL | AUC(0-t) ([3]; both, human, plasma, oral, 10 mg, AUC0−24, rosuvastatin alone arm): 18.6 ng·h/mL | AUC(0-t) ([3]; both, human, plasma, oral, AUC0−4, rosuvastatin + eltrombopag arm): 2.97 ng·h/mL | AUC(0-t) ([3]; both, human, plasma, oral, AUC0−24, rosuvastatin + eltrombopag arm): 19.2 ng·h/mL | Effect of eltrombopag administration on plasma concentrations (in words) ([3]; eltrombopag 75 mg daily for 5 days): did not lead to corresponding increases | AUC0−4, geometric mean ratio (90% CI) of rosuvastatin + eltrombopag arm to rosuvastatin alone arm ([3]; human, in vivo): 0.98 (0.93–1.04); P = 0.72 | C0, geometric mean ratio (90% CI) of rosuvastatin + eltrombopag arm to rosuvastatin alone arm ([3]; human, in vivo): 1.10 (1.00–1.21); P = 0.07 | Cmax, geometric mean ratio (90% CI) of rosuvastatin + eltrombopag arm to rosuvastatin alone arm ([3]; human, in vivo): 0.95 (0.85–1.06); P = 0.49 | Food effects, fasted (AUC0−4) vs fed (AUC4−8) ([3]; human, in vivo): No food effects | Uptake in BCRP-expressing HEK293 cells compared to same cell line with Ko143 (BCRP [4]; 10 μM and 30 μM, 30 min): significantly reduced | BCRP substrate classification (BCRP [4]; HEK293 BCRP cells): BCRP substrates

CC1=NN(c2ccc(C)c(C)c2)C(=O)/C1=N\Nc1cccc(-c2cccc(C(=O)O)c2)c1O [Eltrombopag]
IC50 (OATP1B1 [5]): 1.4 ± 1.2 µM | IC50 (RFVT1): 44.7 ± 18.3 µM | IC50 (OATP1B3 [6]): 4 ± 3.1 µM | IC50 (BCRP [7]): 4.9 ± 0.6 µM | IC50 (RFVT2): 28.2 ± 15.7 µM | IC50 (RFVT3): 26.3 ± 34 µM | Inhibition of hepatic BCRP (hepatic BCRP): does not inhibit
